ChEMBL document CHEMBL4513216, “Probing the Open Global Health Chemical Diversity Library for Multistage-Active Starting Points for Next-Generation Antimalarials” (ACS Infect Dis, 2020)

Test: Toxicity liver stage against HepG2, at 10uM
Type: cell-based
Set-up: test concentration 10 uM, cell line HepG2-A16-CD81EGFP
Conditions: human, HepG2-A16-CD81EGFP cells; read-out: INHIBITION
How it was run: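 Uninfected HepG2-A16-CD81EGFP cells, 3 × 10^3 per well, 1536-well, plated on prespotted compound at 10 μM final, parasite-free screening media added to match infected plates; puromycin 10 μM positive, DMSO 0.5% negative; run in parallel with 48 h PbLuc assay at 37 °C, 5% CO2; viability by CellTiter-Glo luminescence, normalized to controls.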

SMILES	cytotoxicity at 10 µM [%]
CCn1nc(C)c(-c2cncn2CCN(C)C2CCCC2)c1C	4.83
CC(C)n1ncc2c1NC(=O)CC21C(=O)Nc2c(Cl)cccc21 (stereo not drawn)	-1.58
COCc1ccccc1NCc1csc(NC(C)=O)n1	-1.36
Cc1cc(CNC(=O)C2CCCN2C(=O)OC(C)(C)C)no1 (stereo not drawn)	-4.12
CCC(O)CN1CCN(C(=O)c2cccc3[nH]ncc23)CC1 (stereo not drawn)	-11.2
CC(NC(=O)COc1cccc[n+]1[O-])C1CC1 (stereo not drawn)	-6.66
CN(C)C(=O)N1CCC2(CC1)CN(CC1CC1)CC21CCNC1=O (stereo not drawn)	3.67
CCn1nccc1CNC(=O)C1CCCC1	-18.5
Cc1sc2nc(SC(C)c3nc(C(C)(C)C)no3)nc(N)c2c1C (stereo not drawn)	-1.13
O=C(CS(=O)(=O)c1ccc(Cl)cc1)NC1CCCc2ccccc21 (stereo not drawn)	1.03
CCC(C)NC(=O)c1nnn(-c2cccc3c2CCN(C)C3)c1C (stereo not drawn)	-6.39
Cc1ncsc1CN1CCOC(C)(C(N)=O)C1 (stereo not drawn)	0.267
O[C@@H]1CN(Cc2cnccn2)C[C@H]1Oc1ccccc1	-29.5
OC1CCN(CCCn2ccnc2-c2c[nH]cn2)CC1	-1.57
Cc1nn(C)c2nc(NCCCN3CCCC(CO)C3)sc12 (stereo not drawn)	-14.2
COc1ccc(C)cc1CC(=O)NS(=O)(=O)c1ccc(C(N)=O)cc1	8
Cc1noc(C)c1CN1C[C@@H]2OCCN(Cc3cnn(C)c3)[C@@H]2C1	-139
COc1cccc(C2CCCN2CCCNS(C)(=O)=O)c1 (stereo not drawn)	-2
Cn1ncc2c(=O)[nH]c(CN3CCCC3CC(C)(C)C)nc21 (stereo not drawn)	-1.09
CN(Cc1cccc(C#N)c1)Cc1nc2c(cnn2C)c(=O)[nH]1	-8.7
CC(C)COC(C)C(=O)N1CCCC1 (stereo not drawn)	2.77
Cn1cc(CNC(=O)Nc2ccc(S(=O)(=O)C(F)F)cc2)cn1	-5.09
COc1ccc(N2CCN(C(=O)CCn3nccc3C)C(C)C2)cc1 (stereo not drawn)	14.3

SMILES	cytotoxicity at 10 µM [%]
Cc1nc(C)c(C(C)NCc2cnc(N3CCOCC3)nc2)s1 (stereo not drawn)	-4.76
CC(C)n1cnnc1C1CCCN(C(=O)COCc2ccccc2)C1 (stereo not drawn)	-20.3
COc1c(CNC2CCOc3ccccc32)c(C(C)C)nn1C (stereo not drawn)	-0.169
COc1cccc(COCC(=O)NC(C(N)=O)c2ccccc2F)c1 (stereo not drawn)	-4.55
CC(Sc1nnc(C2CC2)n1CC(N)=O)c1ccc(Cl)cc1 (stereo not drawn)	7.72
COCC(NC(=O)NCc1cccc(C#N)c1)c1ccco1 (stereo not drawn)	2.7
CN(C)C1CCCN(C(=O)CCc2csc(N)n2)CC1 (stereo not drawn)	1.48
O=C(Cn1cc(C2CC2)nn1)NC(c1ccc(Cl)cc1)C1CC1 (stereo not drawn)	2.16
Cc1ccc(S(=O)(=O)N2CCOc3ccccc32)cc1C(N)=O	7.91
Cc1ccc(C(=O)N2CCC(Oc3ccc(F)cc3F)CC2)c(=O)[nH]1	7.63
COc1cc2c(cc1C1CC(=O)NCc3nc(N(C)C)sc31)CCC2 (stereo not drawn)	1.16
COc1cc(CO)c(OC)c2c1OCO2	-2.93
O=C(CCc1ccsc1)NCC1CCN(C2CC2)C1 (stereo not drawn)	2.63
CN(C)CCn1c(=O)oc2ccc(NC(=O)N3CCCCCC3)cc21	-3.59
Cc1cccc(NCC(=O)Nc2cc(F)ccc2F)c1C(N)=O	7.53
CN(Cc1cnn(-c2ccccc2)n1)CC1CCCN1c1cccnn1 (stereo not drawn)	-6.56
O=C1C(Sc2nnnn2C2CC2)CCN1c1ccccc1Cl (stereo not drawn)	2.4
COc1cc2c(cc1OC)CN(C(=O)Cn1nc(C)cc1C)CC2	1.29
CCc1nc(CN(C)C(=O)CSC)no1	2.25
Cc1ccc(C2CCCCCN2CCNS(C)(=O)=O)o1 (stereo not drawn)	0.395
Cc1cc(C)c2nc(CN[C@H]3CCCNC3)cc(O)c2c1	4.09
CCN1CCOCC12CCN(C(=O)Cc1ccccc1)CC2	-75.3
CCS(=O)(=O)NCC1OCCc2cn(CCOC)nc21 (stereo not drawn)	9.43

SMILES	cytotoxicity at 10 µM [%]
COc1cccc(CCC(=O)Nc2ccn(C)n2)c1OC	-2.14
Cc1nsc(NC(=O)NC2CCCN(C)C2)n1 (stereo not drawn)	-17.1
CCCOc1ccc(C(=O)N[C@@H]2CCNC[C@H]2O)cc1Cl	-10.4
c1ccc(Cc2noc(CNC3CCc4ncnn4C3)n2)cc1 (stereo not drawn)	-5.99
Cc1cccc2c1nc(COCC(=O)O)n2-c1ccsc1	-0.793
Cc1ccc(CN2C[C@@H]3CCN(Cc4ccncc4)C(=O)[C@H]3C2)s1	4.53
Cc1n[nH]c(C)c1CCC(=O)NCC1CCOc2ccccc2C1 (stereo not drawn)	-45.6
CCC1CN(Cc2c(O)ccc3oc4c(c23)CCCC4)CCO1 (stereo not drawn)	2.03
CC(C)N(CCO)C(=O)c1cc(COc2ccc3c(c2)CCCC3)on1	-135
Clc1snnc1CN1CCCC1Cn1cccn1 (stereo not drawn)	-17.9
O=c1cc(CN(CCO)C2CC2)nc2ccccn12	-1.05
Cc1nc(CN2CCC3(CCCO3)CCC2=O)no1 (stereo not drawn)	-0.452
CC1(C)CN(C(=O)CC2CCC2)C[C@]1(C)O	-9.15
C[C@H](NC(=O)Cc1csc(-c2cccc(Cl)c2)n1)C(=O)O	1.25
COCc1noc(CN2C(=O)OC[C@@H]2C(C)C)n1	-11.8
COc1ccc(/C=C/CN2CCC3(CC2)CN(C)C(=O)O3)cc1	-2.11
Cc1cnn(C2CCCN(C(=O)c3cnc4ccccc4n3)C2)c1 (stereo not drawn)	-10.7
Cn1cccc1C(=O)NC(C)(C(N)=O)c1cccc(Cl)c1 (stereo not drawn)	4.07
CC1(C(=O)NCCc2ccc(F)cc2)CCOCC1	5.42
Cc1cc(NS(=O)(=O)c2ccc(C(=O)O)cc2F)ccc1F	-1.96
COc1cccc(NC(=O)NC(C)(C)c2noc(C)n2)c1	7.35
O=C(O)C1(n2ccc(-c3ccco3)n2)CCN(Cc2cccnc2)CC1	-131
COc1ccccc1OC1CN(C(=O)c2c(C)nc3ccc(C)cn23)C1	-0.376

SMILES	cytotoxicity at 10 µM [%]
Cc1ccc(N2CCCC(NCC(=O)NC(C3CC3)C3CC3)C2)nn1 (stereo not drawn)	-2.8
Cc1csc(CN2CC[C@H]3O[C@H](C(=O)Nc4cccnc4)CC[C@H]32)n1	-47.1
COc1cccc(Cn2c(=O)n(C)c(=O)c3sccc32)c1	3.29
CC(=O)c1cc(C(=O)NC2(c3ccc(Br)cc3)CC2)n(C)c1	5.78
CCS(=O)(=O)NCc1nc(C)cc(N2CCCCC2)n1	6.79
O=C(c1c(O)cnc2ccccc12)N1CCN(CC(F)F)CC1	-2.22
Cn1cc(C2CCCN2C(=O)Cc2coc(-c3ccccc3)n2)cn1 (stereo not drawn)	4.14
O=c1[nH]nc(CCCN2CCOCC2)n1Cc1cccc(F)c1	7.04
CCc1c(C(=O)O)nnn1-c1cc(C)cc(C)c1	-6.69
COc1ccnc(N2CCN(Cc3ncc(C(C)(C)C)o3)CC2)n1	-7.2
O=C(NCc1ccco1)[C@H]1C[C@@H]2CCN(c3ccncn3)C[C@@H]2O1	-9.58
CS(=O)(=O)c1cc(Cl)cnc1C1CCN(C(=O)C2CC2)CC1	8.21
Cc1cc(C)n(CC2CCCN2C(=O)Cc2c(C)nn(C)c2C)n1 (stereo not drawn)	-13.8
Cc1ccc(CN(C)C(=O)CN2CCCC(Cn3cncn3)C2)o1 (stereo not drawn)	-24.4
Cc1ccnc(OC[C@]23COC[C@H]2CN(C(=O)Cc2ccsc2)C3)n1	-0.376
CC(C)OC(=O)[C@@H]1CCN(C(=O)c2ccccn2)[C@@H]1c1ccc(F)cc1	4.81
COCCC(=O)N1CCC(Nc2ncc(Cl)cn2)CC1	-6.74
C=C(C)COc1ccccc1C(=O)N1CCC2(CC1)CN(C)CCN2C	-50.2
Cc1noc([C@@H]2CCO[C@@H]3CCN(Cc4nccs4)C[C@@H]32)n1	-75.8
CC(C)=CCN1CCN(S(=O)(=O)c2cn(C)cn2)[C@H]2CS(=O)(=O)C[C@H]21	0.634
CC(NCC1CCN(CCO)CC1)c1ccc(Cl)cc1 (stereo not drawn)	-9.12
CC(C)OCc1ncn2c1CN(CC1CC1)CCC2	-68.9
CCc1nc2n(n1)CC(NCc1nc(C)ccc1O)CC2 (stereo not drawn)	-9.96

SMILES	cytotoxicity at 10 µM [%]
COC(C)(C)CC(C)NC(=O)Nc1ccccn1 (stereo not drawn)	8.19
CC(CNS(C)(=O)=O)c1ccc(F)c(F)c1 (stereo not drawn)	-4.71
O=C(CN1CCN(c2ccnc3c(F)ccc(F)c23)CC1)NC1CC1	-1.12
COc1ccc(CNC(=O)c2nn(C)c3c2CS(=O)(=O)CC3)cc1OC	8.09
Cc1c[nH]c(C(=O)N2CCCC2c2ccc(C(=O)N3CCSCC3)s2)n1 (stereo not drawn)	2.73
CCCNC(=O)c1nn(CC)cc1NC(=O)C(C)n1ncc(Cl)c1C (stereo not drawn)	7.19
NC(=O)C1CCCN1Cc1cccc(NC(=O)c2ccc(Cl)cc2F)c1 (stereo not drawn)	18.6
Cc1cc(CN(C)C(=O)c2cc(COc3ccccc3)[nH]n2)n[nH]1	5.76
Cc1nnc(CN(C)CC2CCCN2c2cccnn2)o1 (stereo not drawn)	-0.514
CNC(=O)CN(C)C(=O)Cc1csc(C(C)C)n1	-5.07
Cc1ccc(CN2CCCC3(CCC(=O)N3)CC2)s1 (stereo not drawn)	-5.84
N#Cc1cccc(N2CCCC3(CNCCO3)C2)n1 (stereo not drawn)	13.7
CN(Cc1cccnc1)CC1(O)CCCN(CC(C)(C)C)C1=O (stereo not drawn)	3.09
FC(F)(F)c1cccc(OC2CCN(Cc3c[nH]cn3)CC2)c1	-47.8
CCCN1CCN(Cc2cc3cc(OCC)ccc3[nH]c2=O)CC1	-9.91
CN1CCCC2(CCN(S(=O)(=O)c3ccc(-c4cnco4)s3)C2)C1=O (stereo not drawn)	5.84
CCc1nc(CSCc2csc(CS(C)(=O)=O)n2)cs1	-6.79
CCCc1c(C(=O)N2CCN(Cc3ccccn3)CC2)cnn1C	-1.96
COc1ccc2nnc(CCCC(=O)NCCc3ccncc3)n2n1	-10
CC(C)NC(=O)NCc1cc(-c2cccc(Cl)c2)nn1C	3.66
COCC1CN(Cc2ccoc2)Cc2cn(C)nc21 (stereo not drawn)	7.55
